Measurements published in ChEMBL document CHEMBL1909555, “Synthesis and antimalarial activity of thioetherhydroxyethylsulfonamides, potential aspartyl protease inhibitors, Part 3” (Eur J Med Chem, 2011).
≈ marks a conversion by molar mass, not a printed value.

Assays:
Plasmodium falciparum = test: Antimalarial activity against chloroquine resistant, mefloquine sensitive Plasmodium falciparum W2 infected in human erythrocytes by [3H]-hypoxanthine incorporation assay; type: functional, organism-based
[1] = Cytotoxicity against african green monkey BGMK cells after 24 hrs by MTT assay; type: cell-based; settings: chlorocebus aethiops, read-out: LD50
In short: (§1)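 Trypsinized cells seeded at 5 × 10³/well and allowed to adhere 18 h. Compounds added at varied concentrations for 24 h. MTT then added for 3 h, formazan dissolved in DMSO, absorbance read at 570 and 630 nm. Viability taken as % of untreated control after background subtraction, and LD50 derived.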

[2] = Cytotoxicity against human HepG2 cells after 24 hrs by MTT assay; type: cell-based; settings: read-out: LD50; in short: as §1

SMILES | IC50 (Plasmodium falciparum) [µg/mL] | CC50 at 24 h [1] [µg/mL] | CC50 at 24 h [2] [µg/mL]
CC(C)(C)OC(=O)N[C@@H](Cc1ccccc1)[C@H](O)CSc1ccccn1 | 31.7 (≈ 84.6 µM) | > 200 | > 200
CC(C)(C)OC(=O)N[C@@H](Cc1ccccc1)[C@H](O)CSc1ncccn1 | > 50 | 170 (≈ 453 µM) | 197 (≈ 525 µM)
O=[N+]([O-])c1ccc(S(=O)(=O)N[C@@H](Cc2ccccc2)[C@H](O)CSc2ccccn2)cc1 | > 50 | > 200 | > 200
Cc1ccc(S(=O)(=O)N[C@@H](Cc2ccccc2)[C@H](O)CSc2ccccn2)cc1 | > 50 | 192 (≈ 448 µM) | 191 (≈ 446 µM)
O=[N+]([O-])c1ccc(S(=O)(=O)N[C@@H](Cc2ccccc2)[C@H](O)CSc2ncccn2)cc1 | 15 (≈ 32.6 µM) | > 200 | > 200
O=S(=O)(N[C@@H](Cc1ccccc1)[C@H](O)CSc1ncccn1)c1ccc(Br)cc1 | 25 (≈ 50.6 µM) | 99 (≈ 200 µM) | 101 (≈ 204 µM)
